Assay results reported in ChEMBL document CHEMBL3352586, “Pyridyl benzamides as a novel class of potent inhibitors for the kinetoplastid Trypanosoma brucei” (J Med Chem, 2014).
≈ marks a conversion by molar mass, not a printed value.

Legend:
[1] = test system: Trypanosoma brucei brucei; assay: Antimicrobial activity against bloodstream form of Trypanosoma brucei brucei 427 at 10 uM after 48 hrs by alamar blue assay; assay type: functional; conditions: Trypanosoma brucei, 427, 48 h
[2] = test system: Trypanosoma brucei brucei; assay: Antimicrobial activity against bloodstream form of Trypanosoma brucei brucei 427 after 48 hrs by alamar blue assay; assay type: functional, organism-based; conditions: Trypanosoma brucei, 427, 48 h
[3] = Selectivity index, ratio of IC50 for HEK293 cells to IC50 for Trypanosoma brucei brucei 427; assay type: toxicity, cell-based; conditions: human, read-out: Ratio IC50
[4] = test system: Trypanosoma brucei rhodesiense; assay: Antimicrobial activity against bloodstream form of Trypanosoma brucei rhodesiense STIB 900 after 70 hrs by alamar blue assay; assay type: functional, organism-based; conditions: STIB 900, 70 h
Summary of the method: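 Trypanosoma brucei rhodesiense STIB 900 bloodstream-form trypomastigotes, with melarsoprol as reference drug.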

Leishmania donovani = assay: Antimicrobial activity against amastigote form of Leishmania donovani MHOM/ET/67/L82 after 70 hrs by alamar blue assay; assay type: functional, organism-based; conditions: MHOM/ET/67/L82, 70 h
Summary of the method: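 Leishmania donovani MHOM-ET-67/L82 axenic amastigotes, with miltefosine as reference drug.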

Plasmodium falciparum = assay: Antimicrobial activity against erythrocytic stage of Plasmodium falciparum NF54 infected in human washed RBC assessed as [3H]-hypoxanthine incorporation incubated for 48 hrs prior to [3H]-hypoxanthine addition measured after 24 hrs by liquid scintillation counting analysis; assay type: functional, organism-based
L6 = assay: Cytotoxicity against rat L6 cells after 70 hrs by alamar blue assay; assay type: cell-based; conditions: L6, 70 h
Summary of the method: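 Cytotoxicity on the rat skeletal myoblast L-6 strain, with podophyllotoxin as reference drug.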

Trypanosoma cruzi = assay: Antimicrobial activity against amastigote form of Trypanosoma cruzi Tulahuen C2C4 infected in rat L6 cells after 96 hrs by microscopic analysis; conditions: Tulahuen C2C4, L6, 96 h
[5] = Partition coefficient, log D of the compound at pH 7.4 by HPLC method; assay type: physicochemical; conditions: octanol/water
Summary of the method: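 Distribution coefficient at pH 7.4 was measured chromatographically.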

[6] = Kinetic solubility of the compound at 10 mg/ml at pH 2 by nephelometry; assay type: physicochemical; conditions: buffer, read-out: Kinetic_solubility
Summary of the method: (§1)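 Kinetic solubility was read by nephelometry at pH 2 and pH 6.5 and reported as μg/mL ranges.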

[7] = Kinetic solubility of the compound at 10 mg/ml at pH 6.5 by nephelometry; assay type: physicochemical; conditions: buffer, read-out: Kinetic_solubility; summary of the method: as §1
[8] = Plasma protein binding in human […] by chromatographic method; assay type: ADME, cell-free; conditions: read-out: PPB (converted)
Summary of the method: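 Human plasma protein binding was estimated by a chromatographic method.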

Liver microsome = assay: Intrinsic clearance in human liver microsomes at 1 uM after 60 mins by LC-MS analysis; assay type: ADME; conditions: 1 h
Summary of the method: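 In vitro intrinsic clearance was measured in human liver microsomes and expressed per mg protein. A hepatic extraction ratio (E_H) was predicted from the in vitro data.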

Cc1ccccc1C(=O)Nc1ccccc1
inhibition at 10 µM [1]: < 10%

Cc1cc(NC(=O)c2ccccc2C)no1
inhibition at 10 µM [1]: < 10%

Cc1ccccc1NC(=O)c1ccccn1
inhibition at 10 µM [1]: < 10%

Cc1ccccc1C(=O)Nc1ccc(Cl)cn1
inhibition at 10 µM [1]: < 10%

Cc1ccccc1C(=O)Nc1nncs1
inhibition at 10 µM [1]: < 10%

Cc1ccccc1C(=O)Nc1ccc(Br)cn1
inhibition at 10 µM [1]: < 10%

Cc1ccccc1C(=O)Nc1ccc(Br)c(C)n1
inhibition at 10 µM [1]: < 10%

Cc1ccccc1C(=O)Nc1nc[nH]n1
inhibition at 10 µM [1]: < 10%

Cc1ccccc1C(=O)Nc1ccccn1
IC50 [2]: 3.03 µM | inhibition at 10 µM [1]: 80% | selectivity ratio [3]: 27.5 | IC50 [4]: 2.1 µM | IC50 (Leishmania donovani): 48 µM | IC50 (Plasmodium falciparum): 36 µM | IC50 (L6): 156 µM | IC50 (Trypanosoma cruzi): 152 µM

O=C(Nc1ccccn1)c1ccccc1-c1ccccc1
inhibition at 10 µM [1]: < 10%

Cc1ccccc1C(=O)Nc1cccnn1
inhibition at 10 µM [1]: < 10%

Cc1ccccc1C(=O)Nc1ccc(C#CCC(C)C)cn1
inhibition at 10 µM [1]: 12%

CCC/C=C/c1ccc(NC(=O)c2ccccc2C)nc1
inhibition at 10 µM [1]: 19%

Cc1ccccc1C(=O)Nc1ccc(-c2ccccc2)cn1
inhibition at 10 µM [1]: 11%

Cc1ccccc1C(=O)Nc1cccc(OCC(C)C)n1
inhibition at 10 µM [1]: < 10%

CCCCN(C(=O)c1ccccc1C)c1ccccn1
inhibition at 10 µM [1]: 11%

CCCCCN(C(=O)c1ccccc1C)c1ccccn1
inhibition at 10 µM [1]: 17%

O=C(Nc1ccccn1)c1ccccc1I
inhibition at 10 µM [1]: 38%

O=C(Nc1ccccn1)c1ccccc1C(F)(F)F
inhibition at 10 µM [1]: < 10%

COc1cccnc1NC(=O)c1ccccc1C
inhibition at 10 µM [1]: < 10%

Cc1ccccc1C(=O)Nc1ncccc1C
inhibition at 10 µM [1]: 34%

Cc1ccccc1C(=O)Nc1ncccc1F
inhibition at 10 µM [1]: < 10%

Cc1ccccc1C(=O)Nc1ncccn1
logD [5]: 3.9 | solubility kinetic [6]: 6.3 µg/mL (≈ 29.5 µM) | solubility kinetic [7]: 6.3 µg/mL (≈ 29.5 µM) | fraction unbound [8]: 0.024 | inhibition at 10 µM [1]: < 10%

Cc1ccccc1C(=O)Nc1cc(C#N)ccn1
logD [5]: 2.8 | solubility kinetic [6]: 50 µg/mL (≈ 211 µM) | solubility kinetic [7]: 25 µg/mL (≈ 105 µM) | fraction unbound [8]: 0.359 | CLint (Liver microsome): 82 µL/min/mg | IC50 [2]: 2.3 µM

Cc1ccccc1C(=O)Nc1cnccn1
inhibition at 10 µM [1]: 35%

Cc1ccccc1C(=O)Nc1cc(Br)ccn1
IC50 [2]: 1.8 µM | selectivity ratio [3]: > 41

Cc1ccccc1C(=O)Nc1cc(F)ccn1
IC50 [2]: 0.51 µM | selectivity ratio [3]: 168

Cc1ccccc1C(=O)Nc1cc(C#CCC(C)C)ccn1
IC50 [2]: 1.1 µM | selectivity ratio [3]: > 53

Cc1ccccc1C(=O)Nc1cc(-c2ccccc2)ccn1
IC50 [2]: 2 µM | selectivity ratio [3]: 31 | IC50 [4]: 0.97 µM | IC50 (Leishmania donovani): > 124 µM | IC50 (Plasmodium falciparum): 91 µM | IC50 (L6): 70 µM | IC50 (Trypanosoma cruzi): 66 µM

COc1ccc(NC(=O)c2ccccc2C)nc1
logD [5]: 2.5 | solubility kinetic [6]: > 100 µg/mL | solubility kinetic [7]: 12.5 µg/mL (≈ 51.6 µM) | fraction unbound [8]: 0.399 | CLint (Liver microsome): 23 µL/min/mg | IC50 [2]: 3.8 µM | selectivity ratio [3]: > 22

Cc1ccc(NC(=O)c2ccccc2C)nc1
inhibition at 10 µM [1]: < 10%

Cc1ccccc1C(=O)Nc1ccncn1
inhibition at 10 µM [1]: < 10%

Cc1ccccc1C(=O)Nc1ccc(C#N)cn1
logD [5]: 3.9 | solubility kinetic [6]: 6.3 µg/mL (≈ 26.6 µM) | solubility kinetic [7]: 6.3 µg/mL (≈ 26.6 µM) | fraction unbound [8]: 0.025 | inhibition at 10 µM [1]: < 10%

COc1cccc(NC(=O)c2ccccc2C)n1
inhibition at 10 µM [1]: < 10%

Cc1cccc(NC(=O)c2ccccc2C)n1
inhibition at 10 µM [1]: < 10%

Cc1ccccc1C(=O)Nc1cccc(F)n1
logD [5]: 3 | solubility kinetic [6]: > 100 µg/mL | solubility kinetic [7]: > 100 µg/mL | fraction unbound [8]: 0.33 | CLint (Liver microsome): 191 µL/min/mg | inhibition at 10 µM [1]: < 10%

Cc1ccccc1C(=O)Nc1cccc(C#N)n1
inhibition at 10 µM [1]: 11%

Cc1ccccc1C(=O)Nc1cccc(Cl)n1
inhibition at 10 µM [1]: < 10%

Cc1ccccc1C(=O)Nc1cccc(Br)n1
inhibition at 10 µM [1]: < 10%

Cc1ccccc1C(=O)Nc1cccc(-c2ccccc2)n1
inhibition at 10 µM [1]: 33%

Cc1ccccc1C(=O)Nc1cccc(C#CCC(C)C)n1
inhibition at 10 µM [1]: < 10%

CCC/C=C/c1cccc(NC(=O)c2ccccc2C)n1
IC50 [2]: 6 µM | selectivity ratio [3]: > 3

Cc1ccccc1C(=O)Nc1cccc(C#Cc2ccccc2)n1
inhibition at 10 µM [1]: < 10%

Cc1ccccc1C(=O)Nc1cccc(O)n1
inhibition at 10 µM [1]: < 10%
